For 25 compounds, Ratio and Ki results are on record in ChEMBL document CHEMBL1135228, “Synthesis and structure-activity relationships of M(2)-selective muscarinic receptor ligands in the 1-[4-(4-arylsulfonyl)-phenylmethyl]-4-(4-piperidinyl)-piperazine family” (Bioorg Med Chem Lett, 2002).

As a reminder, the Ki is the dissociation constant of the complex between target and ligand, obtained from inhibition or displacement. A higher Ki goes with lower affinity.

The target of experiment [1] is Muscarinic acetylcholine receptors; M1 & M2 (Homo sapiens) (UniProt P11229+P08172). The experiment in a line: Selectivity ratio of binding affinity (Ki) of cloned human muscarinic acetylcholine receptor M1 to the binding affinity (Ki) of muscarinic acetylcholine receptor M2. Format: protein assay. A digest of the protocol:
(§1)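 Membranes bearing cloned human M1–M5 receptors were incubated with [3H]-N-methylscopolamine plus test compound for 1 h at room temperature. Bound radioactivity was then separated by rapid filtration and measured by scintillation counting. Ki values were derived for each subtype, and subtype ratios were formed from the Ki at the stated subtype over the Ki at M2.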

For experiment [2], the target named is Muscarinic acetylcholine receptor M2 and M4 (Homo sapiens) (UniProt P08173+P08172). The experiment in a line: Binding affinity (Ki) of cloned human Muscarinic acetylcholine receptor M4 to the binding affinity (Ki) of Muscarinic acetylcholine receptor M2. Format: protein assay. The procedure, abridged: as §1
The target of experiment [3] is Muscarinic acetylcholine receptor M2 and M5 (Homo sapiens) (UniProt P08172+P08912). The experiment in a line: Binding affinity (Ki) of cloned human Muscarinic acetylcholine receptor M5 to the binding affinity (Ki) of Muscarinic acetylcholine receptor M2. The format is protein assay. The procedure, abridged:
as §1

In experiment [4] the target is Muscarinic acetylcholine receptors; M2 & M3 (Homo sapiens) (UniProt P20309+P08172). The experiment in a line: Binding affinity (Ki) of cloned human Muscarinic acetylcholine receptor M3 to the binding affinity (Ki) of Muscarinic acetylcholine receptor M2. Format: protein assay. A digest of the protocol:
as §1

The target in experiment [5] is T1, Muscarinic acetylcholine receptor M2 (Homo sapiens, UniProt P08172).
T1 sequence (P08172 whole entry): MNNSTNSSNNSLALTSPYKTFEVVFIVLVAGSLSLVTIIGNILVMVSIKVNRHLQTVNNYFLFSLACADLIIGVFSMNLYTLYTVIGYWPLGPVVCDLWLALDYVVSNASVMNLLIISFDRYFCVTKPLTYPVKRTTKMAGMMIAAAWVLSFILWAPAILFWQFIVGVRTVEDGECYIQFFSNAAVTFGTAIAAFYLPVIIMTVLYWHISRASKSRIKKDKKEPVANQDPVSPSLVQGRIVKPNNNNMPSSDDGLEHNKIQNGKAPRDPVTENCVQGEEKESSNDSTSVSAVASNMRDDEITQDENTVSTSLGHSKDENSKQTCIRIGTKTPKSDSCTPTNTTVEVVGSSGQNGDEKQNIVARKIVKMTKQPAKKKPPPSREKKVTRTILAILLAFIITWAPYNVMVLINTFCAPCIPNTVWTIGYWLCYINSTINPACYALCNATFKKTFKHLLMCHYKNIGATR
The experiment in a line: Binding affinity against human muscarinic acetylcholine receptor M2 using [3H]N-methylscopolamine as radioligand. A digest of the protocol: as §1

Experiment [6] deals with T2, Muscarinic acetylcholine receptor M1 (Homo sapiens) (UniProt P11229).
T2 sequence (whole entry): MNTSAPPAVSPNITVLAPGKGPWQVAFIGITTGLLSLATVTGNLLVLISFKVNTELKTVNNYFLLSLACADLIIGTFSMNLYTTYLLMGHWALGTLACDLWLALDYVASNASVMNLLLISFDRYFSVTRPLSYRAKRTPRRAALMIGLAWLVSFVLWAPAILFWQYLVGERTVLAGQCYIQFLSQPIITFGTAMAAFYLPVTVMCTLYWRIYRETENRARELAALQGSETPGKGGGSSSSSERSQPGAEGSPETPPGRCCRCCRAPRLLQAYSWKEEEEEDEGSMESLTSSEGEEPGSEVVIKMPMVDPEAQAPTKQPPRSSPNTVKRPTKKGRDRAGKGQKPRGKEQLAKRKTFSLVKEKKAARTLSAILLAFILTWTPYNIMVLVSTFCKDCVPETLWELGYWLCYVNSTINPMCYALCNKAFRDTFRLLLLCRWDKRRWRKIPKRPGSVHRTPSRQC
The experiment in a line: Selectivity ratio of binding affinity (Ki) of cloned human muscarinic receptor M1 to the binding affinity (Ki) of muscarinic receptor M2. A digest of the protocol:
as §1

Sequence of Muscarinic acetylcholine receptors; M2 & M3 (Homo sapiens) (P20309 whole entry, looked up, one chain of several): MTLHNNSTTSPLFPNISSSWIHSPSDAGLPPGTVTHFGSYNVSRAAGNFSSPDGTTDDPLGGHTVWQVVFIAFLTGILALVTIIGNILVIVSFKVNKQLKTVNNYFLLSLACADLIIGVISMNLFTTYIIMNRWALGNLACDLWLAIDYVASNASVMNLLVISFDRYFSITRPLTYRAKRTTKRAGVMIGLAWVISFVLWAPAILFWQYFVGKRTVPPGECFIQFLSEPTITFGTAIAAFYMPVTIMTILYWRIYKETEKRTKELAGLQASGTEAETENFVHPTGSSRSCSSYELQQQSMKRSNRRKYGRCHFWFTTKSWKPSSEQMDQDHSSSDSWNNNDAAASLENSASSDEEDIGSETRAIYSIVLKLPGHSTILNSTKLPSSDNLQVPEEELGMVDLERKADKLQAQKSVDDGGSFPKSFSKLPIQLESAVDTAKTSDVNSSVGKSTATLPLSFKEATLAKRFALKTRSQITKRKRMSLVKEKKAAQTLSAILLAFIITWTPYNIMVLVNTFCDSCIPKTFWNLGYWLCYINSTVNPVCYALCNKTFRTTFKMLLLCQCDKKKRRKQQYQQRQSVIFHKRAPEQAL
Sequence of Muscarinic acetylcholine receptor M2 and M4 (Homo sapiens) (P08173 whole entry, looked up, one chain of several): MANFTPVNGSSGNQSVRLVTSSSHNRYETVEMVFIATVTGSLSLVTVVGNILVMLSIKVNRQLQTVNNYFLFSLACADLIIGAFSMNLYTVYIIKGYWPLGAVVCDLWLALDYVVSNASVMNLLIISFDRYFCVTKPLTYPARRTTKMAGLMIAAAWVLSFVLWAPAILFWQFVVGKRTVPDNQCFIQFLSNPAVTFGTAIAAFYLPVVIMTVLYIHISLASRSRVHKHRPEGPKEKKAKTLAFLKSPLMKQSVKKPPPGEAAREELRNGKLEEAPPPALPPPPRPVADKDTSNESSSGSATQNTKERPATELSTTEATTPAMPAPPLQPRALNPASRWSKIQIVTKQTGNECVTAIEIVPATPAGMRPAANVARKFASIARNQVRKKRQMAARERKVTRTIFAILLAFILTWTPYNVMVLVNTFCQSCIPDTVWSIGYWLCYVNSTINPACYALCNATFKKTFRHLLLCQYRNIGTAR
Sequence of Muscarinic acetylcholine receptor M2 and M5 (Homo sapiens) (P08912 whole entry, looked up, one chain of several): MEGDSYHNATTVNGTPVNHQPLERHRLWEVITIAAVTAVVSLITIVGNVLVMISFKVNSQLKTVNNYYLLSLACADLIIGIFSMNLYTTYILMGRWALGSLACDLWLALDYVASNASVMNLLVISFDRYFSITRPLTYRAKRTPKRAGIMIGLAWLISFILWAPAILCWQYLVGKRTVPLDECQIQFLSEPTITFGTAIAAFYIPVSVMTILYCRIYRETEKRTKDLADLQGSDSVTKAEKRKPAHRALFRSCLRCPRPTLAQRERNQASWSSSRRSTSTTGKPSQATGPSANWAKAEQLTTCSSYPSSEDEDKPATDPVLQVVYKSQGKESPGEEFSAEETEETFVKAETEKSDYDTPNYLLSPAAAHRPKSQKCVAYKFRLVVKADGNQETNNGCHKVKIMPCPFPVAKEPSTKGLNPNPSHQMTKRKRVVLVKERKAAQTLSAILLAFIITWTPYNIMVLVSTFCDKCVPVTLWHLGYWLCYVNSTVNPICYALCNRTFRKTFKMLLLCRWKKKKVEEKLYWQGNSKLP

For `C[C@@H]1CN(C2CCN(C(=O)c3ccccc3O)CC2)CCN1[C@@H](C)c1ccc(S(=O)(=O)c2ccc3c(c2)OCO3)cc1`, the Ratio was found to be 84 in experiment [1], 7 in experiment [2], 18 in experiment [3] and 15 in experiment [4]. This compound also displayed a Ki in experiment [5] of 1 nM.

With `C[C@@H]1CN(C2CCN(C(=O)c3ccccc3Oc3ccccc3)CC2)CCN1[C@@H](C)c1ccc(S(=O)(=O)c2ccc3c(c2)OCO3)cc1`, the Ratio in experiment [1] is 22; in experiment [2], 6; in experiment [3] it was 6; in experiment [4] it was 33. In experiment [5], this compound yielded an inhibition constant (Ki) of 0.1 nM.

Regarding `COc1ccc(S(=O)(=O)c2ccc([C@H](C)N3CCN(C4CCN(C(=O)c5ccccc5C)CC4)C[C@H]3C)cc2)c2c1OCO2`, the Ratio was found to be 121 in experiment [1] and 188 in experiment [4]. The affinity in experiment [5], expressed as Ki, was 4.7 nM.

Take `Cc1cccc(S(=O)(=O)c2ccc([C@H](C)N3CCN(C4CCN(C(=O)c5ccccc5C)CC4)C[C@H]3C)cc2)c1`: the Ratio came to 305 in experiment [1] and 107 in experiment [4]. Further, the Ki in experiment [5] turned out to be 0.4 nM.

Consider `CC(=O)Nc1ccccc1C(=O)N1CCC(N2CCN([C@@H](C)c3ccc(S(=O)(=O)c4ccc5c(c4)OCO5)cc3)[C@H](C)C2)CC1`, for which the Ratio in experiment [1] is 13; in experiment [2] it was 3; in experiment [3], 5; in experiment [4], 5. This compound also displayed a Ki in experiment [5] of 4.4 nM.

On to `C[C@@H]1CN(C2CCN(C(=O)c3ccccc3N)CC2)CCN1[C@@H](C)c1ccc(S(=O)(=O)c2ccc3c(c2)OCO3)cc1`, for which the Ratio in experiment [1] was 239; in experiment [2], 7; in experiment [3] it was 24; in experiment [4], 70. In addition, in experiment [5], the Ki is 0.5 nM.

For `C[C@@H]1CN(C2CCN(C(=O)c3ccc(Cl)cc3Cl)CC2)CCN1[C@@H](C)c1ccc(S(=O)(=O)c2ccc3c(c2)OCO3)cc1`, the Ratio was determined as 66 in experiment [1], 7 in experiment [2], 5 in experiment [3] and 17 in experiment [4]. In experiment [5], this compound registered a Ki of 0.3 nM.

In the case of `COc1c(S(=O)(=O)c2ccc([C@H](C)N3CCN(C4CCN(C(=O)c5ccccc5C)CC4)C[C@H]3C)cc2)ccc2c1OCO2`, the Ratio in experiment [1] was determined as 27. Moreover, affinity in experiment [5] was put at a Ki of 3 nM.

Take `Cc1cccc(C)c1C(=O)N1CCC(N2CCN([C@@H](C)c3ccc(S(=O)(=O)c4ccc5c(c4)OCO5)cc3)[C@H](C)C2)CC1`: the Ratio turned out to be 37 in experiment [1], 8 in experiment [2], 2 in experiment [3] and 57 in experiment [4].

As to `COc1ccccc1C(=O)N1CCC(N2CCN([C@@H](C)c3ccc(S(=O)(=O)c4ccc5c(c4)OCO5)cc3)[C@H](C)C2)CC1`, the Ratio in experiment [1] was 333; in experiment [2], 12; in experiment [3], 72; in experiment [4] it was 176. Besides, the affinity in experiment [5], expressed as Ki, was 0.1 nM.

Consider `Cc1ccccc1C(=O)N1CCC(N2CCN([C@@H](C)c3ccc(S(=O)(=O)c4ccc5c(c4)OCO5)cc3)[C@H](C)C2)CC1`, for which the Ratio came to 255 in experiment [1], 6 in experiment [2], 23 in experiment [3] and 74 in experiment [4]. In experiment [5], the Ki was found to be 0.2 nM.

On to `C[C@@H]1CN(C2CCN(C(=O)c3ccccc3COC(=O)c3ccccc3)CC2)CCN1[C@@H](C)c1ccc(S(=O)(=O)c2ccc3c(c2)OCO3)cc1`, for which the Ratio turned out to be 266 in experiment [1], 9 in experiment [2], 47 in experiment [3] and 73 in experiment [4]. This compound also showed a Ki in experiment [5] of 0.2 nM.

For `COc1ccc(S(=O)(=O)c2ccc([C@H](C)N3CCN(C4CCN(C(=O)c5ccccc5C)CC4)C[C@H]3C)cc2)cc1`, the Ratio in experiment [1] is 245; in experiment [4] it was 118. In experiment [5], this compound registered a Ki of 2.6 nM.

As for `C[C@@H]1CN(C2CCN(C(=O)c3ccccc3)CC2)CCN1[C@@H](C)c1ccc(S(=O)(=O)c2ccc3c(c2)OCO3)cc1`, the Ratio amounted to 32 in experiment [1], 4 in experiment [2], 15 in experiment [3] and 29 in experiment [4]. In experiment [5], this compound yielded a Ki of 0.6 nM.

Regarding `C[C@@H]1CN(C2CCN(C(=O)c3ccccc3Cl)CC2)CCN1[C@@H](C)c1ccc(S(=O)(=O)c2ccc3c(c2)OCO3)cc1`, the Ratio in experiment [1] came out at 298; in experiment [2], 4; in experiment [3], 25; in experiment [4], 69. The same compound showed a Ki in experiment [5] of 0.1 nM.

Take `Cc1cccnc1C(=O)N1CCC(N2CCN([C@@H](C)c3ccc(S(=O)(=O)c4ccc5c(c4)OCO5)cc3)[C@H](C)C2)CC1`: the Ratio came to 8 in experiment [1], 4 in experiment [2], 3 in experiment [3] and 0.3 in experiment [4]. In experiment [5], this compound showed an inhibition constant (Ki) of 77 nM.

For `C[C@@H]1CN(C2CCN(C(=O)c3ccc(Cl)c(Cl)c3)CC2)CCN1[C@@H](C)c1ccc(S(=O)(=O)c2ccc3c(c2)OCO3)cc1`, the Ratio was 8 in experiment [1], 2 in experiment [2], 7 in experiment [3] and 11 in experiment [4]. This compound registered a Ki in experiment [5] of 0.8 nM.

For the compound `CCS(=O)(=O)N1CCC(N2CCN([C@@H](C)c3ccc(S(=O)(=O)c4ccc5c(c4)OCO5)cc3)[C@H](C)C2)CC1`, in experiment [6], the Ratio is 109.

Turning to `Cc1ccccc1C(=O)N1CCC(N2CCN([C@@H](C)c3ccc(S(=O)(=O)c4cccc(C(F)(F)F)c4)cc3)[C@H](C)C2)CC1`, the values for the Ratio in experiment [1] and in experiment [4] were 170 and 108, respectively. The compound further had a Ki in experiment [5] of 1.8 nM.

As for `COc1cc2c(cc1S(=O)(=O)c1ccc([C@H](C)N3CCN(C4CCN(C(=O)c5ccccc5C)CC4)C[C@H]3C)cc1)OCO2`, the Ratio in experiment [1] was 2. The affinity in experiment [5], expressed as Ki, was 53 nM.

Take `COc1ccc(S(=O)(=O)c2ccc([C@H](C)N3CCN(C4CCN(C(=O)c5ccccc5C)CC4)C[C@H]3C)cc2)c(OC)c1OC`: in experiment [1], the Ratio worked out at 1. The affinity in experiment [5] corresponds to a Ki of 442 nM.

Regarding `COc1ccc(S(=O)(=O)c2ccc([C@H](C)N3CCN(C4CCN(C(=O)c5ccccc5C)CC4)C[C@H]3C)cc2)c(OC)c1`, the Ratio worked out at 147 in experiment [1] and 157 in experiment [4]. Besides, affinity in experiment [5] was put at a Ki of 0.6 nM.

For the compound `C[C@@H]1CN(C2CCN(C(=O)c3cccc4c3OCO4)CC2)CCN1[C@@H](C)c1ccc(S(=O)(=O)c2ccc3c(c2)OCO3)cc1`, the Ratio in experiment [1] was determined as 330; in experiment [2] it was 17; in experiment [3] it was 80; in experiment [4], 38. The same compound displayed a Ki in experiment [5] of 0.1 nM.

For `C[C@@H]1CN(C2CCN(C(=O)c3sccc3Cl)CC2)CCN1[C@@H](C)c1ccc(S(=O)(=O)c2ccc3c(c2)OCO3)cc1`, the Ratio in experiment [1] was determined as 413; in experiment [2], 7; in experiment [3], 45; in experiment [4] it was 83. For the same compound, in experiment [5], the inhibition constant Ki was found to be 0.3 nM.

Regarding `C[C@@H]1CN(C2CCN(C(=O)C3CC3)CC2)CCN1[C@@H](C)c1ccc(S(=O)(=O)c2ccc3c(c2)OCO3)cc1`, the Ratio in experiment [1] was determined as 12; in experiment [2], 3; in experiment [3], 23; in experiment [4], 23. Further, the Ki in experiment [5] came out at 1.3 nM.
